# Data from ChEMBL document CHEMBL3259771, “Probing the aurone scaffold against Plasmodium falciparum: design, synthesis and antimalarial activity” (Eur J Med Chem, 2014).
# pEC50, pIC50: −log10 of the molar value. Active and inactive are the calls of the source. No cut-off for these calls is given here.
# Experiments:
# [1] = system: Plasmodium falciparum; assay: Antiplasmodial activity against chloroquine-resistant ring stage Plasmodium falciparum W2 infected in human RBC after 48 hrs by flow cytometric analysis; format: functional, organism-based; settings: W2, 48 h
# Summary of the method: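 Ring-stage W2 parasites at 1% in human erythrocytes, synchronized with 5% sorbitol. Incubated with compound 48 h at 37 °C in RPMI-1640 with 25 mM HEPES pH 7.4, 10% heat-inactivated human serum (or 0.5% Albumax/2% human serum) and hypoxanthine, under 3% O₂/5% CO₂/[…]. Cells fixed in 2% formaldehyde, stained in PBS with NH₄Cl, 0.1% Triton X-100 and 1 nM YOYO-1, then counted by flow cytometry.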
# [2] = system: HEK-293T; assay: Cytotoxicity against HEK293T cells after 48 hrs by MTT assay; format: cell-based; settings: Homo sapiens
# [3] = Selectivity index, ratio of EC50 for HEK293T cells to IC50 for chloroquine-resistant ring stage Plasmodium falciparum W2; format: functional, HEK-293T
# [4] = system: Plasmodium falciparum; assay: Inhibition of Plasmodium falciparum falcipain-2 up to 50 uM
# [5] = Inhibition of hemozoin-like crystal formation after 5 days; format: functional; settings: 120 h
# Summary of the method: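 Hemozoin-like crystal stock suspension sonicated 3 min, diluted in fresh broth. Compounds 0.22-filtered, then added across a 0–1000 final range. Incubated 37 °C, 5% CO2 for 5 days, scored for presence or absence of crystal growth. Triplicate.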
# [6] = Water-lipid distribution coefficient, log D of the compound at pH 7.4; format: physicochemical
# [7] = Water-lipid distribution coefficient, log D of the compound at pH 5.2; format: physicochemical
# [8] = Vacuolar accumulation ratio of the compound; format: ADME
# Summary of the method: (§1)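 Calculated rather than measured. VAR: predicted trapping in acidic digestive vacuole from pH-dependent water/lipid distribution (log D). LAR: expected fraction concentrating in the vacuole's lipid component.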
# [9] = Lipid accumulation ratio of the compound; format: physicochemical; summary of the method: as §1
# [10] = Inhibition of hemozoin-like crystal formation up to 1 mM after 5 days; format: functional
# Summary of the method: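 Hemozoin-like crystal stock suspension sonicated 3 min and diluted in fresh broth medium. Compounds in wells at 0–1000 final concentration after 0.22 filtration. Incubated at 37 °C, 5% CO₂, 5 days, then scored for presence or absence of crystal growth. Triplicate.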
# [11] = system: Plasmodium falciparum; assay: Antimalarial activity against chloroquine-resistant ring stage Plasmodium falciparum Dd2 infected in human erythrocytes after 48 hrs by SYBR Green I staining-based isobologram method in presence of chloroquine; format: functional
# Summary of the method: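 Fixed-ratio isobologram: IC50s of each drug alone found first, then 2-fold dilution dose-response series at IC50 ratios 5:0, 4:1, 3:2, 2:3, 1:4, 0:5. Early ring-stage parasitized erythrocytes at 1% parasitaemia, 3% haematocrit, triplicate wells, 48 h at 37 °C. Growth read by SYBR Green I fluorescence, nonlinear regression. Interaction from sum of FICs (IC50 in combination/IC50 alone).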
# [12] = Inhibition of Plasmodium falciparum falcipain-2
SMILES,pIC50 [1],pEC50 [2],Selectivity Index [3],inhibition [4],MIC [5] [µM],logD [6],logD [7],Ratio [8],Ratio [9],inhibition [10],CI [11],pIC50 [12]
CN(C)c1ccc(/C=C2\Oc3cc(O)ccc3C2=O)cc1,< 5.00,< 4.00,>10,inactive,–,–,–,–,–,–,–,–
COc1cccc2c1O/C(=C\c1ccc(F)cc1F)C2=O,< 5.00,< 4.00,>10,inactive,–,–,–,–,–,–,–,–
O=C1/C(=C/c2ccc(Cl)cc2Cl)Oc2cc(O)ccc21,< 5.00,< 4.00,>10,inactive,–,–,–,–,–,–,–,–
CCN(CC)CCCC(C)Nc1ccnc2cc(Cl)ccc12 (centres undefined) [CHLOROQUINE],–,–,–,–,125,–,–,–,–,–,–,–
O=C1/C(=C/c2ccc(Oc3ccc(Cl)cc3)cc2)Oc2ccccc21,< 5.00,< 4.00,>10,inactive,–,–,–,–,–,–,–,–
O=C1/C(=C/c2ccc(-c3ccccc3)cc2)Oc2ccccc21,< 5.00,< 4.00,>10,inactive,–,–,–,–,–,–,–,–
O=C1/C(=C/c2cccc(-c3ccc(F)cc3)c2)Oc2ccccc21,5.36,< 4.00,>23,inactive,–,–,–,–,–,–,–,–
CN(C)c1ccc(/C=C2\Oc3ccccc3C2=O)cc1,5.10,< 4.00,>13,inactive,–,–,–,–,–,–,–,–
COc1cc(/C=C2\Oc3cc(O)ccc3C2=O)cc(OC)c1OC,< 5.00,< 4.00,>10,inactive,–,–,–,–,–,–,–,–
O=C1/C(=C/c2ccccc2)Oc2cc(-c3ccc(F)cc3)ccc21,< 5.00,< 4.00,>10,inactive,–,–,–,–,–,–,–,–
CN1CCN(Cc2c(O)ccc3c2O/C(=C\c2ccccc2)C3=O)CC1,5.40,< 4.00,>25,–,–,1.02,-3.33,22589,10.6,inactive,–,–
O=C1/C(=C/c2ccccc2)Oc2ccccc21 [(Z)-AURONE],< 5.00,< 4.00,>10,inactive,–,–,–,–,–,–,–,–
O=C1/C(=C/c2cccc(-c3ccc(Cl)cc3)c2)Oc2ccccc21,< 5.00,< 4.00,>10,inactive,–,–,–,–,–,–,–,–
O=C1/C(=C/c2ccc(Cl)cc2Cl)Oc2ccccc21,< 5.00,4.17,<6.8,inactive,–,–,–,–,–,–,–,–
COc1cc(/C=C2\Oc3ccccc3C2=O)cc(OC)c1OC,< 5.00,< 4.00,>10,inactive,–,–,–,–,–,–,–,–
O=Cc1ccc(-c2ccc(/C=C3\Oc4ccccc4C3=O)cc2)cc1,< 5.00,< 4.00,>10,inactive,–,–,–,–,–,–,–,–
Cc1ccc(Oc2ccc(/C=C3\Oc4cc(O)ccc4C3=O)cc2)cc1,5.23,4.02,>16,inactive,–,–,–,–,–,–,–,–
COc1cc(/C=C2\Oc3c(OC)cccc3C2=O)cc(OC)c1OC,< 5.00,< 4.00,>10,inactive,–,–,–,–,–,–,–,–
O=C1/C(=C/c2ccc(-c3cnc4ccccc4c3)cc2)Oc2ccccc21,5.18,< 4.00,>15,inactive,–,5.16,5.08,1.19,144366,–,–,–
O=C1/C(=C/c2ccccc2)Oc2cc(-c3ccccc3)ccc21,< 5.00,< 4.00,>10,inactive,–,–,–,–,–,–,–,–
Nc1ccc(-c2cccc(/C=C3\Oc4ccccc4C3=O)c2)cn1,5.59,4.10,>31,inactive,–,3.67,2.7,9.2,4643,inactive,–,–
O=C1/C(=C/c2ccc(-c3ccc(F)cc3)cc2)Oc2ccccc21,< 5.00,< 4.00,>10,inactive,–,–,–,–,–,–,–,–

SMILES,pIC50 [1],pEC50 [2],Selectivity Index [3],inhibition [4],MIC [5] [µM],logD [6],logD [7],Ratio [8],Ratio [9],inhibition [10],CI [11],pIC50 [12]
CCN(CC)Cc1c(O)ccc2c1O/C(=C\c1ccccc1)C2=O,5.46,< 4.00,>29,–,–,1.79,-0.4,156,62,inactive,–,–
O=C1/C(=C/c2ccc(-c3ccc(Cl)cc3)cc2)Oc2ccccc21,< 5.00,< 4.00,>10,inactive,–,–,–,–,–,–,–,–
O=C1/C(=C/c2ccc(Cc3ccccc3)cc2)Oc2ccccc21,5.13,4.06,>12,inactive,–,–,–,–,–,–,–,–
Nc1ccc(-c2ccc3c(c2)O/C(=C\c2ccccc2)C3=O)cn1,5.52,< 4.00,>33,inactive,–,5.18,4.21,9.2,150233,inactive,–,–
Cc1ccc(Oc2ccc(/C=C3\Oc4ccccc4C3=O)cc2)cc1,< 5.00,< 4.00,>10,inactive,–,–,–,–,–,–,–,–
Nc1ccc(-c2ccc(/C=C3\Oc4ccccc4C3=O)cc2)cn1,5.43,< 4.00,>27,inactive,–,3.67,2.7,9.2,4643,inactive,–,–
O=C1/C(=C/c2ccccc2)Oc2c1ccc(O)c2CN1CCCCC1,5.93,< 4.00,>85,–,–,2.04,-0.15,155,110,inactive,–,–
O=C1/C(=C/c2ccc(Oc3ccc(Cl)cc3)cc2)Oc2cc(O)ccc21,5.01,4.92,>1,inactive,–,–,–,–,–,–,–,–
O=C1/C(=C/c2ccccc2)Oc2c1ccc(O)c2CN1CCOCC1,5.48,< 4.00,>30,–,–,2.42,1.19,17.2,265,inactive,1.06,–
O=C1/C(=C/c2ccc(F)cc2F)Oc2cc(O)ccc21,< 5.00,< 4.00,>10,inactive,–,–,–,–,–,–,–,–
O=C1/C(=C/c2ccc(NCc3ccccc3)cc2)Oc2ccccc21,5.30,< 4.00,>20,inactive,–,–,–,–,–,–,–,–
O=Cc1ccc(-c2cccc(/C=C3\Oc4ccccc4C3=O)c2)cc1,< 5.00,< 4.00,>10,inactive,–,–,–,–,–,–,–,–
O=C1/C(=C/c2ccc(Br)cc2)Oc2ccccc21,5.49,< 4.00,>31,inactive,–,–,–,–,–,–,–,–
O=C1/C(=C/c2cccc(Br)c2)Oc2ccccc21,5.33,< 4.00,>21,inactive,–,–,–,–,–,–,–,–
O=C1/C(=C/c2ccccc2)Oc2cc(O)ccc21,< 5.00,< 4.00,>10,inactive,–,–,–,–,–,–,–,–
COc1cccc2c1O/C(=C\c1ccc(Cl)cc1Cl)C2=O,5.32,< 4.00,>21,–,–,–,–,–,–,–,–,4.73
O=C1/C(=C/c2ccccc2Br)Oc2ccccc21,< 5.00,< 4.00,>10,inactive,–,–,–,–,–,–,–,–
O=C1/C(=C/c2ccc(F)cc2F)Oc2ccccc21,< 5.00,< 4.00,>10,inactive,–,–,–,–,–,–,–,–
O=C1/C(=C/c2cccc(Cc3ccccc3)c2)Oc2ccccc21,5.64,4.15,>31,inactive,–,–,–,–,–,–,–,–
O=C1/C(=C/c2cccc(-c3ccccc3)c2)Oc2ccccc21,5.28,< 4.00,>19,inactive,–,–,–,–,–,–,–,–
O=C1/C(=C/c2ccc(Nc3ccccc3)cc2)Oc2ccccc21,5.07,< 4.00,>12,inactive,–,–,–,–,–,–,–,–
COc1cccc2c1O/C(=C\c1ccccc1)C2=O,< 5.00,< 4.00,>10,inactive,–,–,–,–,–,–,–,–
